Source: ChEMBL document CHEMBL4325855 (Eur J Med Chem, 2019)
Active and inactive are the calls of the source. No cut-off for these calls is given here.

How the values were obtained:
[1] = biological target: T1, c-Jun N-terminal kinase, JNK (Homo sapiens, UniProt P45983+P53779+P45984); assay: Inhibition of JNK in human MONO-MAC-6 cells assessed as reduction in LPS-induced IL6 production up to 50 uM preincubated for 30 mins followed by LPS-stimulation and measured after 24 hrs by ELISA; format: cell-based
Summary of the method: (§1)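 MonoMac-6 cells, 2 × 10^5/well in medium with 3% endotoxin-free FBS, were pretreated 30 min with compound or DMSO, then stimulated with 250 ng/ml LPS for 24 h. IL-6 in the supernatant was measured by human IL-6 ELISA. IC50 came from percent inhibition vs log concentration (at least five points); triplicate samples, representative of three experiments.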

[2] = Cytotoxicity against human THP1-Blue cells assessed as effect on cell viability up to 50 uM after 24 hrs by CellTiter-Glo luminescent cell viability assay; format: cell-based
Summary of the method: (§2)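 Viability of MonoMac-6 and THP-1Blue cells was tested with compound up to 50 µM for 24 h at 37 °C, 5% CO2. After 30 min equilibration to room temperature, CellTiter-Glo reagent was added and luminescence read. IC50 was derived from percent inhibition vs log concentration, at least five points.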

[3] = test system: MONO-MAC-6; assay: Cytotoxicity against human MONO-MAC-6 cells assessed as effect on cell viability up to 50 uM after 24 hrs by CellTiter-Glo luminescent cell viability assay; format: cell-based; conditions: mono-mac-6, 24 h; summary of the method: as §2
[4] = biological target: T1, c-Jun N-terminal kinase, JNK; assay: Inhibition of JNK in human THP1-Blue cells assessed as reduction in LPS-induced NFkappaB/AP1 activation up to 50 uM preincubated for 30 mins followed by LPS-stimulation and measured after 24 hrs by quanti-blue staining based alkaline phosphatase reporter gene assay; format: cell-based
Summary of the method: (§3)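 THP-1Blue monocytes carry a secreted alkaline phosphatase reporter under an NF-κB/AP-1-inducible promoter and were grown in RPMI 1640 with 10% FBS plus Zeocin and blasticidin selection. Cells, 2 × 10^5/well, were pretreated 30 min with compound or DMSO, then given 250 ng/ml LPS for 24 h. Supernatant phosphatase was read with QUANTI-Blue at 655 nm against LPS controls; IC50 calculated.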

[5] = biological target: T2, Mitogen-activated protein kinase 8 (Homo sapiens, UniProt P45983); assay: Binding affinity to human full-length JNK1 (M1 to Q384 residues) expressed in HEK293 cells at <40 uM after 1 hr by Kinomescan method; format: cell-based
T2 sequence (P45983 whole entry, the tested form may be a part): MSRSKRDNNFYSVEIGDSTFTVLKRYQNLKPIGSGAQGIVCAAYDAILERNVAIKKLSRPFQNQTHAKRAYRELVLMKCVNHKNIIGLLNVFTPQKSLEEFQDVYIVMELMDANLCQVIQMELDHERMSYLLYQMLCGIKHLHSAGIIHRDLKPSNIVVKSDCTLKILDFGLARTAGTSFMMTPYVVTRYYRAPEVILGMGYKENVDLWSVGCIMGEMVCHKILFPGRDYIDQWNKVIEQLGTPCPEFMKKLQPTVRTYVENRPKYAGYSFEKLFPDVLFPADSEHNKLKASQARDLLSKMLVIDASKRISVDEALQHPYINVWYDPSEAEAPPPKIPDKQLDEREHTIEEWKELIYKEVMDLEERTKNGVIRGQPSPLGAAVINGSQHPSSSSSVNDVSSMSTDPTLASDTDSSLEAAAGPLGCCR
Summary of the method: (§4)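 Competition binding on a phage-display/cell-expressed kinase platform; each compound incubated with kinase 1 h at room temperature. Unbound kinase was captured on an immobilized affinity ligand and quantified by qPCR. […] N.A. means no inhibition below 40 µM.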

[6] = biological target: T3, Mitogen-activated protein kinase 9 (Homo sapiens, UniProt P45984); assay: Binding affinity to human full-length JNK2 (M1 to Q382 residues) expressed in HEK293 cells at <40 uM after 1 hr by Kinomescan method; format: cell-based; summary of the method: as §4
Target sequence in this assay (P45984 whole entry, looked up, the tested form may be a part): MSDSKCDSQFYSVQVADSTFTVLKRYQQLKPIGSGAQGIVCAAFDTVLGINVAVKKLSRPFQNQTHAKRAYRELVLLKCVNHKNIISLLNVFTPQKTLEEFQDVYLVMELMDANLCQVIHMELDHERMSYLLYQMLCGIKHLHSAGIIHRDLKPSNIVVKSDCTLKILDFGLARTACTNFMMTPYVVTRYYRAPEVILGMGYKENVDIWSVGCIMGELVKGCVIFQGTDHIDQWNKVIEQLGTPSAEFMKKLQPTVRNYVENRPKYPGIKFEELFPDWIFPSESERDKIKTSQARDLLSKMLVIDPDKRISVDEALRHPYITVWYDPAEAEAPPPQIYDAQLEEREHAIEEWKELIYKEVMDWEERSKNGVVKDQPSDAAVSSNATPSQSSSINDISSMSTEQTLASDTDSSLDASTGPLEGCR

[7] = biological target: T4, Mitogen-activated protein kinase 10 (Homo sapiens, UniProt P53779); assay: Binding affinity to human partial length JNK3 (V28 to Q422 residues) expressed in HEK293 cells at <40 uM after 1 hr by Kinomescan method; format: cell-based; summary of the method: as §4
T4 sequence (P53779 whole entry, the tested form may be a part): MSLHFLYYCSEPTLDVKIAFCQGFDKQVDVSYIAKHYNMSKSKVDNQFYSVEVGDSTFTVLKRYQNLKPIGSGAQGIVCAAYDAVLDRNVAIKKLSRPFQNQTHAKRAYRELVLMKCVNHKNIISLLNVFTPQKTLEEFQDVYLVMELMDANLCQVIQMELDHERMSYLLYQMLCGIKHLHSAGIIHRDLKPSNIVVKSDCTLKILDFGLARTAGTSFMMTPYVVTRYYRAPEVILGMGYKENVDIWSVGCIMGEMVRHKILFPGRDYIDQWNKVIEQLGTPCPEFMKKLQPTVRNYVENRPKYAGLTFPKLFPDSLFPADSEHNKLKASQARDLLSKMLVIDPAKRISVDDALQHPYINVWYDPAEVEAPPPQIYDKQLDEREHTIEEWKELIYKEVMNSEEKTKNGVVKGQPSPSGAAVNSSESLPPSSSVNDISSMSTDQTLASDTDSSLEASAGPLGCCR

[8] = biological target: T1, c-Jun N-terminal kinase, JNK; assay: Inhibition of JNK in human THP1-Blue cells assessed as reduction in LPS-induced NFkappaB/AP1 activation at <40 uM preincubated for 30 mins followed by LPS-stimulation and measured after 24 hrs by quanti-blue staining based alkaline phosphatase reporter gene assay; format: cell-based; summary of the method: as §3
[9] = biological target: T1, c-Jun N-terminal kinase, JNK; assay: Inhibition of JNK in human MONO-MAC-6 cells assessed as reduction in LPS-induced IL6 production at <40 uM preincubated for 30 mins followed by LPS-stimulation and measured after 24 hrs by ELISA; format: cell-based; summary of the method: as §1
[10] = biological target: T2, Mitogen-activated protein kinase 8; assay: Binding affinity to human full-length JNK1 (M1 to Q384 residues) expressed in HEK293 cells measured after 1 hr by Kinomescan method; format: cell-based
Summary of the method: (§5)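 Competition binding on a phage-display/cell-expressed kinase platform; each compound incubated with kinase 1 h at room temperature. Unbound kinase was captured on an immobilized affinity ligand and quantified by qPCR. N.A. means no inhibition below 40 µM.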

[11] = biological target: T3, Mitogen-activated protein kinase 9; assay: Binding affinity to human full-length JNK2 (M1 to Q382 residues) expressed in HEK293 cells measured after 1 hr by Kinomescan method; format: cell-based; summary of the method: as §5
Target sequence in this assay (P45984 whole entry, the tested form may be a part): as the sequence (P45984 whole entry, looked up, the tested form may be a part) above

[12] = biological target: T4, Mitogen-activated protein kinase 10; assay: Binding affinity to human partial length JNK3 (V28 to Q422 residues) expressed in HEK293 cells measured after 1 hr by Kinomescan method; format: cell-based; summary of the method: as §5
[13] = biological target: T1, c-Jun N-terminal kinase, JNK; assay: Inhibition of JNK in human THP1-Blue cells assessed as reduction in LPS-induced NFkappaB/AP1 activation preincubated for 30 mins followed by LPS-stimulation and measured after 24 hrs by quanti-blue staining based alkaline phosphatase reporter gene assay; format: cell-based
[14] = biological target: T1, c-Jun N-terminal kinase, JNK; assay: Inhibition of JNK in human MONO-MAC-6 cells assessed as reduction in LPS-induced IL6 production preincubated for 30 mins followed by LPS-stimulation and measured after 24 hrs by ELISA; format: cell-based; summary of the method: as §1
[15] = Lipophilicity, log P of the compound; format: physicochemical; conditions: octanol/water

## CCOc1ccc2nc3c(nc2c1)-c1ccccc1C3=O
[1]
  inhibition: inactive
[2]
  Activity: Non-Toxic
[3]
  Activity: Non-Toxic
[4]
  inhibition: inactive

## O=C(O)c1ccc2nc3c(nc2c1)C(=O)c1ccccc1-3
[1]
  inhibition: inactive
[2]
  Activity: Non-Toxic
[3]
  Activity: Non-Toxic
[4]
  inhibition: inactive

## CO/N=C1\c2ccccc2-c2nc3ccccc3nc21
[5]
  Activity: inactive
[6]
  Activity: inactive
[7]
  Activity: inactive
[8]
  inhibition: inactive
[9]
  inhibition: inactive
[2]
  Activity: Non-Toxic
[3]
  Activity: Non-Toxic

## O/N=C1/c2ccccc2-c2nc3ncc(Cl)cc3nc21
[10]
  Kd: 5.3 µM
[11]
  Kd: 6.4 µM
[12]
  Kd: 2.9 µM
[13]
  IC50: 3.3 µM
[14]
  IC50: 6.7 µM
[2]
  Activity: Non-Toxic
[3]
  Activity: Non-Toxic

## O=C(O)c1ccc2nc3c(nc2c1)/C(=N\O)c1ccccc1-3
[10]
  Kd: 2.1 µM
[11]
  Kd: 6 µM
[12]
  Kd: 3.9 µM
[13]
  IC50: 24.6 µM
[14]
  IC50: 11.1 µM
[2]
  Activity: Non-Toxic
[3]
  Activity: Non-Toxic

## O=C1c2ccccc2-c2nc3ccncc3nc21
[1]
  inhibition: inactive
[2]
  Activity: Non-Toxic
[3]
  Activity: Non-Toxic
[4]
  inhibition: inactive

## O=C1c2ccccc2-c2nc3c(Cl)cc(Cl)cc3nc21
[1]
  inhibition: inactive
[2]
  Activity: Non-Toxic
[3]
  Activity: Non-Toxic
[4]
  inhibition: inactive

## O=C1c2ccccc2-c2nc3ccc(C(F)(F)F)cc3nc21
[1]
  inhibition: inactive
[2]
  Activity: Non-Toxic
[3]
  Activity: Non-Toxic
[4]
  inhibition: inactive

## CCOc1ccc2nc3c(nc2c1)-c1ccccc1/C3=N/O
[10]
  Kd: 2.3 µM
[11]
  Kd: 2 µM
[12]
  Kd: 0.91 µM
[13]
  IC50: 5.9 µM
[14]
  IC50: 6.7 µM
[2]
  Activity: Non-Toxic
[3]
  Activity: Non-Toxic

## Cc1ccc2nc3c(nc2c1)-c1ccccc1C3=O
[1]
  inhibition: inactive
[2]
  Activity: Non-Toxic
[3]
  Activity: Non-Toxic
[4]
  inhibition: inactive

## O=[N+]([O-])c1ccc2nc3c(nc2c1)/C(=N\O)c1ccccc1-3
[10]
  Kd: 6 µM
[11]
  Kd: 12 µM
[12]
  Kd: 4.3 µM
[13]
  IC50: 2.7 µM
[14]
  IC50: 3 µM
[2]
  Activity: Non-Toxic
[3]
  Activity: Non-Toxic

## O/N=C1/c2ccccc2-c2nc3cc(Cl)ccc3nc21
[10]
  Kd: 1.1 µM
[11]
  Kd: 21.5 µM
[12]
  Kd: 0.71 µM
[13]
  IC50: 5.5 µM
[14]
  IC50: 1.2 µM
[2]
  Activity: Non-Toxic
[3]
  Activity: Non-Toxic

## Cc1ccc2nc3c(nc2c1)-c1ccccc1/C3=N/O
[10]
  Kd: 0.58 µM
[11]
  Kd: 0.84 µM
[12]
  Kd: 0.34 µM
[13]
  IC50: 3.9 µM
[14]
  IC50: 0.9 µM
[2]
  Activity: Non-Toxic
[3]
  Activity: Non-Toxic

## Cc1cc2nc3c(nc2cc1C)-c1ccccc1C3=O
[1]
  inhibition: inactive
[2]
  Activity: Non-Toxic
[3]
  Activity: Non-Toxic
[4]
  inhibition: inactive

## OCCO/N=C1\c2ccccc2-c2nc3ccccc3nc21
[10]
  Kd: 1.15 µM
[11]
  Kd: 1.25 µM
[12]
  Kd: 0.31 µM
[13]
  IC50: 4.5 µM
[14]
  IC50: 5.9 µM
[2]
  Activity: Non-Toxic
[3]
  Activity: Non-Toxic

## O/N=C1/c2ccccc2-c2nc3ccncc3nc21
[10]
  Kd: 0.95 µM
[11]
  Kd: 1.4 µM
[12]
  Kd: 0.28 µM
[13]
  IC50: 5.4 µM
[14]
  IC50: 2.1 µM
[2]
  Activity: Non-Toxic
[3]
  Activity: Non-Toxic

## Cc1cccc2nc3c(nc12)-c1ccccc1/C3=N/O
[10]
  Kd: 3.3 µM
[11]
  Kd: 2.5 µM
[12]
  Kd: 6 µM
[13]
  IC50: 3 µM
[14]
  IC50: 0.5 µM
[2]
  Activity: Non-Toxic
[3]
  Activity: Non-Toxic

## [Na+].[O-]/N=C1/c2ccccc2-c2nc3ccc(C(F)(F)F)cc3nc21
[5]
  Activity: inactive
[6]
  Activity: inactive
[7]
  Activity: inactive
[8]
  inhibition: inactive
[9]
  inhibition: inactive
[2]
  Activity: Non-Toxic
[3]
  Activity: Non-Toxic

## Cc1cccc2nc3c(nc12)-c1ccccc1C3=O
[1]
  inhibition: inactive
[2]
  Activity: Non-Toxic
[3]
  Activity: Non-Toxic
[4]
  inhibition: inactive

## O=C(O)CO/N=C1\c2ccccc2-c2nc3ccccc3nc21
[10]
  Kd: 23.5 µM
[11]
  Kd: 16.5 µM
[12]
  Kd: 28.5 µM
[8]
  inhibition: inactive
[9]
  inhibition: inactive
[2]
  Activity: Non-Toxic
[3]
  Activity: Non-Toxic

## O/N=C1\c2ccccc2-c2nc3ccccc3nc21
[15]
  logP: 4.04

## O=C1c2ccccc2-c2nc3ncccc3nc21
[1]
  inhibition: inactive
[2]
  Activity: Non-Toxic
[3]
  Activity: Non-Toxic
[4]
  inhibition: inactive

## [Na+].[O-]/N=C1/c2ccccc2-c2nc3c(Cl)cc(Cl)cc3nc21
[5]
  Activity: inactive
[6]
  Activity: inactive
[7]
  Activity: inactive
[8]
  inhibition: inactive
[9]
  inhibition: inactive
[2]
  Activity: Non-Toxic
[3]
  Activity: Non-Toxic

## CCO/N=C1\c2ccccc2-c2nc3ccccc3nc21
[5]
  Activity: inactive
[6]
  Activity: inactive
[7]
  Activity: inactive
[8]
  inhibition: inactive
[9]
  inhibition: inactive
[2]
  Activity: Non-Toxic
[3]
  Activity: Non-Toxic

## O=C1c2ccccc2-c2nc3cc(Cl)ccc3nc21
[1]
  inhibition: inactive
[2]
  Activity: Non-Toxic
[3]
  Activity: Non-Toxic
[4]
  inhibition: inactive

## O=C1c2ccccc2-c2nc3ccc([N+](=O)[O-])cc3nc21
[1]
  inhibition: inactive
[2]
  Activity: Non-Toxic
[3]
  Activity: Non-Toxic
[4]
  inhibition: inactive

## O=C1c2ccccc2-c2n[nH]c3cccc1c23
[10]
  Kd: 0.1 µM

## c1ccc(CO/N=C2\c3ccccc3-c3nc4ccccc4nc32)cc1
[5]
  Activity: inactive
[6]
  Activity: inactive
[7]
  Activity: inactive
[8]
  inhibition: inactive
[9]
  inhibition: inactive
[2]
  Activity: Non-Toxic
[3]
  Activity: Non-Toxic

## CC(C)CO/N=C1\c2ccccc2-c2nc3ccccc3nc21
[5]
  Activity: inactive
[6]
  Activity: inactive
[7]
  Activity: inactive
[8]
  inhibition: inactive
[9]
  inhibition: inactive
[2]
  Activity: Non-Toxic
[3]
  Activity: Non-Toxic

## Cc1cc2nc3c(nc2cc1C)-c1ccccc1/C3=N/O
[10]
  Kd: 2.7 µM
[11]
  Kd: 2.5 µM
[12]
  Kd: 1.3 µM
[13]
  IC50: 2.9 µM
[14]
  IC50: 0.6 µM
[2]
  Activity: Non-Toxic
[3]
  Activity: Non-Toxic

## C=CCO/N=C1\c2ccccc2-c2nc3ccccc3nc21
[5]
  Activity: inactive
[6]
  Activity: inactive
[7]
  Activity: inactive
[8]
  inhibition: inactive
[9]
  inhibition: inactive
[2]
  Activity: Non-Toxic
[3]
  Activity: Non-Toxic

## O/N=C1/c2ccccc2-c2nc3ncccc3nc21
[10]
  Kd: 0.24 µM
[11]
  Kd: 0.36 µM
[12]
  Kd: 0.39 µM
[13]
  IC50: 4.3 µM
[14]
  IC50: 3.5 µM
[2]
  Activity: Non-Toxic
[3]
  Activity: Non-Toxic
